Results from different studies.
Protocols differ between the studies behind these lines.
PARP1: Poly [ADP-ribose] polymerase 1 (PARP1, Homo sapiens, UniProt P09874)
SCN9A: Sodium channel protein type 9 subunit alpha (SCN9A, Homo sapiens, UniProt Q15858)
EHMT1: Histone-lysine N-methyltransferase EHMT1 (EHMT1, Homo sapiens, UniProt Q9H9B1)
PDE5A: cGMP-specific 3',5'-cyclic phosphodiesterase (PDE5A, Homo sapiens, UniProt O76074)
SPHK1: Sphingosine kinase 1 (SPHK1, Homo sapiens, UniProt Q9NYA1)
OPRK1: Kappa-type opioid receptor (OPRK1, Homo sapiens, UniProt P41145)
EDNRA: Endothelin-1 receptor (EDNRA, Homo sapiens, UniProt P25101)
ADORA2A: Adenosine receptor A2a (ADORA2A, Homo sapiens, UniProt P29274)
PIK3C2B: Phosphatidylinositol 4-phosphate 3-kinase C2 domain-containing subunit beta (PIK3C2B, Homo sapiens, UniProt O00750)

SMILES | target | test | setting | inhibition
O=C(c1ccc(-c2nc3ccccc3c(=O)[nH]2)c(F)c1)N1CCn2c(nnc2C(F)(F)F)C1 | PARP1 | enzyme activity, inhibitor, ELISA | 1 µM | 13%
COc1ccc(-n2nc(OCCCN3CCCCC3)ccc2=O)cc1 | SCN9A | ligand displacement | 1 µM | 32.1%
O=C(O)c1cc(O)c2c(c1)[C@H]([C@H]1c3cc(C(=O)O)cc(O)c3C(=O)c3c(O[C@@H]4O[C@H](CO)[C@@H](O)[C@H](O)[C@H]4O)cccc31)c1cccc(O[C@@H]3O[C@H](CO)[C@@H](O)[C@H](O)[C@H]3O)c1C2=O | EHMT1 | cell-free assay | 10 µM | 16%
CCN1C(=O)[C@H]2Cc3c([nH]c4ccccc34)[C@@H](c3cccnc3)N2C1=O | PDE5A | enzyme activity, inhibitor, FP | 50 µM | 102%
[H]/N=C(/N)N1CCC[C@H]1c1nc(-c2ccc(OCCC=CCCC)c(C(F)(F)F)c2)no1 | SPHK1 | enzyme activity, inhibitor, radiometric | 1 µM | 11%
CCN1C(=O)[C@@H]2Cc3c([nH]c4ccccc34)[C@H](c3ccc(OC)c(OC)c3)N2C1=O | PDE5A | enzyme activity, inhibitor, FP | 50 µM | 52%
O=C(c1ccc(F)cc1)N(Cc1ccccc1)C1CCCCC1 | OPRK1 | ligand displacement | 10 µM | 33%
O=C(Oc1cc(O)cc2c1C[C@@H](OC(=O)c1cc(O)c(O)c(O)c1)[C@@H](c1cc(O)c(O)c(O)c1)O2)c1cc(O)c(O)c(O)c1 | EHMT1 | cell-free assay | 10 µM | -4%
[H]/N=C(\N)N1CCC[C@H]1c1nc(-c2ccc(OCC=Cc3cccc(Br)c3)c(C(F)(F)F)c2)no1 | SPHK1 | enzyme activity, inhibitor, radiometric | 1 µM | 12%
O=C1N=C(N2CCCCN2)S/C1=C\c1ccc(F)cc1O | Thromboxane A2 receptor (TBXA2R, Homo sapiens, UniProt P21731) | ligand displacement, radioligand | 10 µM | 11%
O=C1c2c(O)cccc2Cc2cccc(O)c21 | EHMT1 | cell-free assay | 10 µM | 10%
COc1cc(NC(C)=O)c(Cl)cc1C(=O)Nc1nccs1 | EDNRA | cell-free assay | 10 µM | -1.4%
N#Cc1cc(Cn2c(N3CCCC3)nc3ccccc32)ccc1F | OPRK1 | ligand displacement | 10 µM | -11.7%
CCCCC(CC)CNC(=N)NC(=N)NCCCCCCNC(=N)NC(=N)NCC(CC)CCCC (stereo not shown) | EHMT1 | cell-free assay | 10 µM | -22%
COc1ccc(F)cc1C(=O)NCc1ccc(-c2nn([C@@H](C)C(F)(F)F)c(N)c2C(N)=O)cc1 | Mitogen-activated protein kinase kinase kinase 3 (MAP3K3, Homo sapiens, UniProt Q99759) | target engagement in cells, inhibitor, chemoproteomics | 0.1 µM | 26.3%
c1coc(-c2nc3cc(CN4CCNCC4)ccc3o2)c1 | ADORA2A | ligand displacement, radioligand | 10 µM, cell membranes | 15%
N=C(N)N1CCC[C@H]1c1nc(-c2ccc(CCC3CCCCC3)c(C(F)(F)F)c2)no1 | SPHK1 | enzyme activity, inhibitor, radiometric | 1 µM | 15%
CC(C)CCn1c(SCC(=O)Nc2ccccc2C(F)(F)F)nc2nccnc2c1=O | SPHK1 | enzyme activity, inhibitor | 10 µM | < 20%
O=C1NCCCc2ccc(F)cc21 | PARP1 | enzyme activity, inhibitor | 10 µM | 15%
COC(=O)[C@H]1Cc2c([nH]c3ccccc23)[C@H](c2cccnc2)N1 | PDE5A | enzyme activity, inhibitor, FP | 50 µM | 30%
COc1cc(OC)c2c(=O)[nH]c(-c3c[nH]c4ncccc34)nc2c1 | PARP1 | enzyme activity, inhibitor, ELISA | 10 µM | 31%
Oc1ccc(N2CCN(Cc3ccc4oc(-c5ccco5)nc4c3)CC2)cc1 | ADORA2A | ligand displacement, radioligand | 10 µM, cell membranes | 11%
Cc1cnc(C(=O)NCCNC(=O)Cn2[nH]c(=O)c3ccccc3c2=O)cn1 | PARP1 | enzyme activity, inhibitor | 0.5 µM | ~50%

SMILES | target | test | setting | inhibition
C=CCN1C(=O)[C@H]2Cc3c([nH]c4ccccc34)[C@@H](c3ccc(Br)s3)N2C1=O | PDE5A | enzyme activity, inhibitor, FP | 10 µM | 96%
O=c1c(-c2cc(O)c(O)c(O)c2)coc2cc(O)c(O)c(O)c12 | EHMT1 | cell-free assay | 10 µM | 0%
CCCCc1ccc(CCc2ccc(-c3noc([C@@H]4CCCN4C(=N)N)n3)cc2C(F)(F)F)cc1 | SPHK1 | enzyme activity, inhibitor, radiometric | 1 µM | 6%
CC(C)(C)OC(=O)N1CCN(Cc2ccc3oc(-c4ccco4)nc3c2)CC1 | ADORA2A | ligand displacement, radioligand | 10 µM, cell membranes | 15%
N=C(N)N1CCC[C@H]1c1nc(-c2ccc(CCC3CC3)c(C(F)(F)F)c2)no1 | SPHK1 | enzyme activity, inhibitor, radiometric | 1 µM | 14%
O=C(CSc1nc2nccnc2c(=O)n1CCc1ccccc1)Nc1nccs1 | PIK3C2B | enzyme activity, inhibitor | 10 µM | 68%
CCN(CC)c1ccc(C2Nc3ccc(C(=O)c4ccccc4)cc3NC3=C2C(=O)CC(C)(C)C3)cc1 (stereo not shown) | OPRK1 | ligand displacement, radioligand | 10 µM | 10%
O=C(CSc1nc2nccnc2c(=O)n1CCc1ccccc1)Nc1ccccc1 | PIK3C2B | enzyme activity, inhibitor | 10 µM | 72%
O=C(c1ccc(Cl)cc1)N(Cc1ccccc1)C1CCCCC1 | EDNRA | cell-free assay | 10 µM | 1.4%
CCN(Cc1ccccc1C(F)(F)F)C(=O)C1CCN(S(=O)(=O)c2ccc3[nH]ncc3c2)CC1 | OPRK1 | ligand displacement, radioligand | 10 µM | 5%
COc1ccc(-c2nc3cc(CN4CCCCC4)ccc3o2)cc1OC | ADORA2A | ligand displacement, radioligand | 10 µM, cell membranes | 18%
CSCCC(NC=O)C(=O)NC(C)C(=O)O (stereo not shown) | EHMT1 | cell-free assay | 10 µM | 0%
COc1ccc([C@@H]2c3[nH]c4ccccc4c3C[C@@H]3C(=O)N(C(C)(C)C)C(=O)N23)cc1OC | PDE5A | enzyme activity, inhibitor, FP | 50 µM | 54%
Ic1cccc2cnccc12 | PARP1 | enzyme activity, inhibitor | 10 µM | 19.5%
CN1CCN(CCCOc2ccc(=O)n(-c3ccc(Cl)c(Cl)c3)n2)CC1 | SCN9A | ligand displacement | 1 µM | 20.5%
O=C(Nc1ccc(S(=O)(=O)N2CCC(Cl)CC2)cc1)c1ccc([N+](=O)[O-])o1 | Sigma non-opioid intracellular receptor 1 (SIGMAR1, Homo sapiens, UniProt Q99720) | ligand displacement, radioligand | 10 µM | 38%
COC(=O)[C@H]1Cc2c([nH]c3ccccc23)[C@H](c2ccc(OC)c(OC)c2)N1C(=O)CCl | PDE5A | enzyme activity, inhibitor, FP | 50 µM | 75%
N=C(N)N1CCC[C@H]1c1nc(-c2ccc(CCc3ccc(C(F)(F)F)cc3)c(C(F)(F)F)c2)no1 | SPHK1 | enzyme activity, inhibitor, radiometric | 1 µM | 12%
CN(C)C1CCN(CC#Cc2nn(C3CCCC3)c3nc(NCc4ccccc4)ncc23)C1 (stereo not shown) | Cytoplasmic tyrosine-protein kinase BMX (BMX, Homo sapiens, UniProt P51813) | enzyme activity, inhibitor, FRET | 1 µM | 4%
Oc1cccc(Nc2nc(-c3ccc(F)cc3F)cs2)c1 | EDNRA | cell-free assay | 10 µM | -11.2%
Cn1cncc1C1=CN(c2ncnc3[nH]cnc23)CCS1 | Interleukin-1 receptor-associated kinase-like 2 (IRAK2, Homo sapiens, UniProt O43187) | enzyme activity, inhibitor, radiometric | 50 nM | 30.7%
CC(C)(C)N1C(=O)[C@@H]2Cc3c([nH]c4ccccc34)[C@H](c3cccnc3)N2C1=O | PDE5A | enzyme activity, inhibitor, FP | 50 µM | 45%
CC(C)(C)c1ccc(CCc2ccc(-c3noc([C@@H]4CCCN4C(=N)N)n3)cc2C(F)(F)F)cc1 | SPHK1 | enzyme activity, inhibitor, radiometric | 1 µM | 17%
